pIC50: −log10 of the molar value.
Legend:
[1] = Antiinflammatory activity in mouse RAW264.7 cells assessed as inhibition of LPS-induced nitric oxide production after 24 hrs by Griess assay; assay type: functional, cell-based; details: RAW264.7, 24 h
Procedure, shortened: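 RAW 264.7 macrophages seeded at 1 × 10^6 cells/well, then incubated 24 h at 37 °C with LPS (1 μg/mL), with or without test compounds. NO measured by Griess reagent (0.1% N-(1-naphthyl)ethylenediamine plus 1% sulfanilamide in 5% H3PO4), absorbance at 540 nm. NO concentration and inhibition rate calculated from a standard curve. Hydrocortisone served as positive control.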

[2] = Antiproliferative activity against human 22Rv1 cells assessed as inhibition of cell viability after 48 hrs by MTT reduction assay; assay type: functional, cell-based, CWR22R; details: 22Rv1, 48 h
Procedure, shortened: (§1)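 Cells grown in RPMI-1640 or EMEM with 10% FBS at 37 °C under 5% CO2. Seeded at 1 × 10^4 cells/well for 12 h, then exposed to a range of compound concentrations for 48 h. Viability read by MTT reduction. 5-Fluorouracil was the positive control. Each assay was repeated three times, and IC50 reported as mean ± SD.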

[3] = Antiproliferative activity against human 786-0 cells assessed as inhibition of cell viability after 48 hrs by MTT reduction assay; assay type: functional, cell-based; details: 786-0, 48 h; procedure, shortened: as §1
[4] = Antiproliferative activity against human A498 cells assessed as inhibition of cell viability after 48 hrs by MTT reduction assay; assay type: functional, cell-based; details: A498, 48 h; procedure, shortened: as §1
[5] = Antiproliferative activity against human ACHN cells assessed as inhibition of cell viability after 48 hrs by MTT reduction assay; assay type: functional, cell-based; procedure, shortened: as §1
[6] = Antiproliferative activity against human A375-S2 cells assessed as inhibition of cell viability after 48 hrs by MTT reduction assay; assay type: functional, cell-based; details: A375-S2, 48 h; procedure, shortened: as §1
[7] = Antiproliferative activity against human C4-2B cells assessed as inhibition of cell viability after 48 hrs by MTT reduction assay; assay type: functional, cell-based; details: LNCaP C4-2B; procedure, shortened: as §1

SMILES | pIC50 [1] | pIC50 [2] | pIC50 [3] | pIC50 [4] | pIC50 [5] | pIC50 [6] | pIC50 [7]
CC(=O)O[C@H]1C[C@@](O)([C@H](C)[C@H]2CC(C)=C(C)C(=O)O2)[C@@]2(C)CC[C@H]3[C@@H](C[C@H]4O[C@]45CC=CC(=O)[C@]35C)[C@@]12O | 5.47 | 5.62 | 6.28 | 6.28 | 6.40 | 5.41 | 6.57
CC(=O)O[C@H]1C=C([C@H](C)[C@H]2CC(C)=C(C)C(=O)O2)[C@@]2(C)CC[C@H]3[C@@H](C[C@@H](O)[C@@]4(O)CC=CC(=O)[C@]34C)[C@]12O | 4.19 | < 5.00 | < 5.00 | < 5.00 | < 5.00 | < 5.00 | < 5.00
CC(=O)O[C@H]1C=C([C@H](C)[C@H]2CC(C)=C(C)C(=O)O2)[C@@]2(C)CC[C@H]3[C@@H](C[C@H](O)[C@]4(O)CC=CC(=O)[C@]34C)[C@@]12O | 4.94 | < 5.00 | < 5.00 | < 5.00 | < 5.00 | < 5.00 | < 5.00
CO[C@]12CC=CC(=O)[C@]1(C)[C@H]1CC[C@@]3(C)[C@](O)([C@@H](OC(C)=O)C[C@@]3(O)[C@H](C)[C@H]3CC(C)=C(C)C(=O)O3)[C@@H]1C[C@H]2O | 5.45 | < 5.00 | < 5.00 | < 5.00 | < 5.00 | < 5.00 | < 5.00
CC1=C(CO)C[C@H]([C@]2(C)OC(=O)[C@]34[C@H](O)C[C@H]5[C@@H](CC=C6CC=CC(=O)[C@@]65C)[C@]3(O)[C@H](O)C[C@H]24)OC1=O | 4.76 | < 5.00 | < 5.00 | < 5.00 | < 5.00 | < 5.00 | < 5.00
CC(=O)O[C@H]1C=C([C@H](C)[C@H]2CC(C)=C(C)C(=O)O2)[C@@]2(C)CC[C@H]3[C@@H](C[C@@H](O)[C@@]4(Cl)CC=CC(=O)[C@]34C)[C@]12O | 5.47 | 6.32 | 6.38 | 6.38 | 5.32 | 5.47 | 6.29
CC(=O)O[C@H]1C[C@H]([C@H](C)[C@H]2CC(C)=C(C)C(=O)O2)[C@@]2(C)CC[C@H]3[C@@H](C[C@@H](O)[C@@]4(O)CC=CC(=O)[C@]34C)[C@H]12 | 4.75 | 4.94 | < 5.00 | < 5.00 | < 5.00 | < 5.00 | < 5.00
CC(=O)O[C@H]1C=C([C@H](C)[C@H]2CC(C)=C(C)C(=O)O2)[C@@]2(C)CC[C@H]3[C@@H](C[C@H]4O[C@]45CC=CC(=O)[C@]35C)[C@]12O | 5.52 | 6.20 | 6.18 | 6.18 | 5.97 | 5.47 | 6.74
CC(=O)O[C@H]1[C@@H]2O[C@]2([C@H](C)[C@H]2CC(C)=C(C)C(=O)O2)[C@@]2(C)CC[C@H]3[C@@H](C[C@H]4O[C@]45CC=CC(=O)[C@]35C)[C@@]12O | 5.60 | < 5.00 | < 5.00 | < 5.00 | < 5.00 | < 5.00 | < 5.00
CC(=O)O[C@H]1[C@@H]2O[C@]2([C@H](C)[C@H]2CC(C)=C(C)C(=O)O2)[C@@]2(C)CC[C@H]3[C@@H](C[C@@H](O)[C@@]4(Cl)CC=CC(=O)[C@]34C)[C@@]12O | 5.85 | 5.64 | 6.16 | 6.28 | 6.11 | 5.30 | 5.97
CO[C@]12CC=CC(=O)[C@]1(C)[C@H]1CC[C@@]3(C)[C@@](O)([C@@H]1C[C@H]2O)[C@@H](OC(C)=O)[C@@H]1O[C@@]13[C@H](C)[C@H]1CC(C)=C(C)C(=O)O1 | 5.20 | < 5.00 | < 5.00 | < 5.00 | < 5.00 | < 5.00 | < 5.00
CC1=C(C)C(=O)O[C@@H]([C@](C)(O)[C@H]2C[C@H](O)[C@H]3[C@@H]4C[C@@H](O)[C@@]5(O)CC=CC(=O)[C@]5(C)[C@H]4CC[C@@]32C)C1 | 4.14 | < 5.00 | < 5.00 | < 5.00 | < 5.00 | < 5.00 | < 5.00
CO[C@@H]1CC(=O)[C@]2(C)[C@H]3CC[C@@]4(C)[C@@](O)([C@@H]3C[C@H]3O[C@]32C1)[C@@H](OC(C)=O)[C@@H]1O[C@@]14[C@H](C)[C@H]1CC(C)=C(C)C(=O)O1 | 5.45 | 5.93 | 5.66 | < 5.00 | < 5.00 | < 5.00 | 5.67
CC1=C(C)C(=O)O[C@@H]([C@@H](C)C2=C[C@@H]3OC(C)(C)O[C@@]34[C@@H]3C[C@@H](O)[C@@]5(O)CC=CC(=O)[C@]5(C)[C@H]3CC[C@]24C)C1 | 4.25 | < 5.00 | < 5.00 | < 5.00 | < 5.00 | < 5.00 | < 5.00
CC1=C(C)C(=O)O[C@@H]([C@@H](C)C2=C[C@@H](O)[C@]3(O)[C@@H]4C[C@@H](O)[C@@]5(O)CC=CC(=O)[C@]5(C)[C@H]4CC[C@]23C)C1 | 4.42 | < 5.00 | < 5.00 | < 5.00 | < 5.00 | < 5.00 | < 5.00
CO[C@H]1C=C([C@H](C)[C@H]2CC(C)=C(C)C(=O)O2)[C@@]2(C)CC[C@H]3[C@@H](C[C@@H](O)[C@@]4(O)CC=CC(=O)[C@]34C)[C@@]12O | 4.94 | < 5.00 | < 5.00 | < 5.00 | < 5.00 | < 5.00 | < 5.00
O=c1[nH]cc(F)c(=O)[nH]1 [FLUOROURACIL] | – | 5.42 | < 5.00 | 5.05 | 5.56 | 5.72 | 5.25
CC1=C(C)C(=O)O[C@@H]([C@@H](C)C2=C[C@H](O)[C@]3(O)[C@@H]4C[C@@H](O)[C@@]5(O)CC=CC(=O)[C@]5(C)[C@H]4CC[C@]23C)C1 | 4.44 | < 5.00 | < 5.00 | < 5.00 | < 5.00 | < 5.00 | < 5.00
CC1=C(C)C(=O)O[C@@H]([C@@H](C)[C@]23O[C@H]2[C@H](O)[C@]2(O)[C@@H]4C[C@@H](O)[C@@]5(O)CC=CC(=O)[C@]5(C)[C@H]4CC[C@@]23C)C1 | < 4.00 | < 5.00 | < 5.00 | < 5.00 | < 5.00 | < 5.00 | < 5.00
CO[C@H]1CC(=O)[C@]2(C)[C@H]3CC[C@]4(C)C([C@H](C)[C@H]5CC(C)=C(C)C(=O)O5)=C[C@H](OC(C)=O)[C@@]4(O)[C@@H]3C[C@H]3O[C@]32C1 | 5.25 | 5.65 | 5.61 | 5.33 | 5.12 | < 5.00 | 5.94
